Screening results from PubChem.
Hits are enriched below; roughly 1.3% of the tested compounds scored in any of these assays.
procasp7 counter – procaspase-7 activators, primary screen, counter-screen for procaspase-3 activator project, biochemical, absorbance, HTS, human; hit rate 0.093% among 330,000; Caspase-7 (Homo sapiens), P55210; activation, % at 8.5 µM; AID 463210, 2010; recombinant procaspase-7, Ac-DEVD-pNA absorbance 405 nm; D23A/D198A/D206A triple mutant, cannot self-cleave; scale: DMSO 0, 5 µM enzyme 100;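 active = percent activation above the screen-wide mean plus 3 SD, cut at about 25% in these data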
Target sequence (P55210 whole entry D23A/D198A/D206A): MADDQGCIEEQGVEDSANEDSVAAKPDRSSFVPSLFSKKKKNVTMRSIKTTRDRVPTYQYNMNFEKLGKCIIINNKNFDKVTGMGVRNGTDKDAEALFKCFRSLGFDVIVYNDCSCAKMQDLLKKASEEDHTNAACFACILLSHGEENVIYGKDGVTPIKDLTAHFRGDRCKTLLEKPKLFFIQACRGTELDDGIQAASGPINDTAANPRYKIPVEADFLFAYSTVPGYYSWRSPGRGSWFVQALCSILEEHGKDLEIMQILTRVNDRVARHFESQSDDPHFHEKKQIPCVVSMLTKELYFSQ
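Assay system – Uncleavable procaspase-7 mutant enzyme · Quantity – 2 µM procaspase-7 mutant as dispensed · Times – 1 h preincubation, 2 h reaction · Dosing – single nominal 8.5 µM compound dose, 0.8% DMSO final · Buffer or medium – Zinc-free 50 mM HEPES buffer, pH 7.4, with NaCl and Triton X-100 · Detection – Epi-absorbance of released pNA at 405 nm, two timepoints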
VLA-4 inh – inhibition in human VLA-4 binding assay, primary screen, VLA-4 allosteric modulator project, MLPCN library, flow cytometry, VLA-4 expressing cells; Integrin alpha-4 (Homo sapiens), P13612; ligand binding flow cytometry; inhibition, % (about 7 µM as worked out from the volumes in the protocol); hit rate 0.2% among 330,000; AID 2557, 2010; in the data active = inhibition above about 50%
procasp3 activ – activators of human procaspase-3 D3A mutant, primary screen, biochemical, absorbance, PC-3 D3A mutant, single concentration; recombinant procaspase-3 D3A, Ac-DEVD-pNA absorbance 405 nm; hit rate 0.11% among 330,000; activation, % at 8.5 µM;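 active = activation above the mean of all tested compounds plus 3 SD, cut at about 21% in these data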;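 also: 0% = DMSO alone and 100% = DMSO wells spiked with extra 5 µM PC-3 D3A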
Target sequence (P42574 whole entry D9A/D28A/D175A): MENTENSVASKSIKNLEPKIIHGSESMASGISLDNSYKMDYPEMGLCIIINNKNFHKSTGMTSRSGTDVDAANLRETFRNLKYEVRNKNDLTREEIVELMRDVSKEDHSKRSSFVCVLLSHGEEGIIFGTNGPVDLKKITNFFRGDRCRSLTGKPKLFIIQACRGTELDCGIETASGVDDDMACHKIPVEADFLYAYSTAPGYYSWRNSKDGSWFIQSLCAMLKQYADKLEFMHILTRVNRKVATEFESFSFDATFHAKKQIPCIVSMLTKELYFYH
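Assay system: Autoprocessing-dead procaspase-3 D3A mutant enzyme; also added: Ac-DEVD-pNA; doses: one concentration, 8.5 µM nominal, 0.8% DMSO; times: 1 h compound preincubation, 2 h substrate hydrolysis at 25 °C; technique: 405 nm absorbance of p-nitroaniline, reads at 0 and 120 min; measure: % activation between DMSO and enzyme-spiked controls; repeats: single replicate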
JMJD2C inh – inhibitors of GASC-1 histone demethylase, primary screen, biochemical, fluorescence, DELFIA europium | hit rate 0.069% among 330,000 | AID 2099, 2009 | GST-JMJD2C(1-420) H3K9me3 demethylation | Lysine-specific demethylase 4C (Homo sapiens), Q9H3R0 | inhibition, % at 2.35 µM;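 active = more than half of a compound's replicate wells show inhibition beyond 50%, single wells judged on their own value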;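 also: signal counts dimethyl H3K9 product captured on neutravidin plate; 0% = median of DMSO wells and 100% = 0.3 times that DMSO median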
Hep lipid drop – inhibitors of hepatocyte lipid droplet formation, primary screen, imaging, high-throughput imaging, BODIPY stain; AML12 mouse hepatocytes, oleate lipid droplets; hit rate 0.4% among 240,000; inhibition, % at 6.5 µM;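 active = lipid droplet intensity inhibited by at least 50%, with more than 500 cells counted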
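Assay system: AML12 mouse liver cells | Compound: 6.5 µM single-point dosing | Schedule: Overnight exposure | Technique: Fluorescence imaging, 20x objective, two fields per well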
GRK2 inh – compounds blocking aptamer binding on GRK2 – biochemical, human GRK2, bead flow cytometry, HTS, primary screen. FAM-aptamer displacement from GRK2. Beta-adrenergic receptor kinase 1 (Homo sapiens), P25098. hit rate 0.59% among 330,000. AID 488847, 2010. inhibition of aptamer binding, % at 10 µM;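 active = inhibition of aptamer binding above 40%, roughly 3 SD of noise, on plates passing a quality check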;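 also: median bead fluorescence of bound FAM aptamer so fluorescent compounds give negative values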
VLA-4 allo CP – retest of VLA-4 allosteric modulators, confirmation, cell-based, cherry-picked plates, U937, HUTS-21 LIBS antibody. shares compounds with VLA-4 inh. U937 cells, HUTS-21 LIBS mAb binding, flow cytometry; LDV ligand present at threefold Kd. inhibition, % at 6.7 µM. hit rate 2% among 1,300. AID 2813, 2010; in the data active = inhibition above about 40%;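 also: 0% = ligand without compound and 100% = no ligand background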
procasp7 triplic – procaspase-7 activators, counter-screen for procaspase-3 activator project, biochemical, absorbance, triplicate, human; 210 tested, under 10 active; activation, % at 8.5 µM; recombinant procaspase-7, Ac-DEVD-pNA absorbance; asp23/198/206-to-Ala mutant, cannot self-cleave; shares compounds with procasp3 activ;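 active = mean activation above a set limit taken from an earlier procaspase-7 screen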;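 also: 0% = DMSO wells and 100% = DMSO plus 5 µM procaspase-7 enzyme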
procasp3 conf – activators of human procaspase-3 D3A mutant, confirmation, biochemical, absorbance, PC-3 D3A mutant, triplicate. shares compounds with procasp3 activ. recombinant PC-3 D3A, Ac-DEVD-pNA absorbance 405 nm; 100% is higher-enzyme control. activation, % at 8.5 µM. hit rate 10% among 210. AID 488954, 2010;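 active = mean activation above a set limit carried over from the earlier primary screen, cut at about 22% in these data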
GRK2 CP1 – GRK2 aptamer-displacing inhibitors, retest, confirmation, biochemical, cherry pick 1, bead flow cytometry; shares compounds with GRK2 inh; bead-bound GRK2, FAM-aptamer displacement; aptamer displacement, % at 10 µM; hit rate 4% among 2,000; AID 504451, 2011;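 active = aptamer displacement above 40%, near three times the noise of non-fluorescent compounds, on plates passing quality checks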;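 also: negative values mostly reflect intrinsic compound fluorescence rather than true enhancement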
FAM quench CP1 – counter-screen for GRK2 aptamer inhibitors: fluorescent aptamer quenchers; shares compounds with GRK2 inh; Carboxyfluorescein RNA aptamer on beads, flow cytometry quenching; active compounds read low; fluorescence response (% of DMSO), % at 10 µM; 2,000 tested, under 10 active;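 active = compounds that quench the bead-bound fluorescent RNA probe, cutting fluorescence to under half of the solvent control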;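 also: counterscreen run without GRK2 so only probe quenching by compound is measured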
The depositor's hits bear a star; ? = inconclusive; . = not tested or not shown.

SMILES | procasp7 counter | VLA-4 inh | procasp3 activ | JMJD2C inh | Hep lipid drop | GRK2 inh | procasp7 triplic | procasp3 conf | others
O=C(CC1SCCNC1=O)Nc1cccc(C(F)(F)F)c1 (stereo unspecified) | 6 | 3 | 67* | 4 | . | 0 | 1 | 4
CC(=O)Oc1cccc2c1C(=O)c1c(OC(C)=O)cc(C(=O)O)cc1C2=O | 16 | 2 | 26* | -23 | 3 | 2 | 17 | 32*
O=C(NCCC1=CCCCC1)C1CCN(c2nnc(-n3cccc3)s2)CC1 | -3 | 56* | -6 | 13 | 15 | 3 | . | . | VLA-4 allo CP=5;GRK2 CP1=-2;FAM quench CP1=98
Cc1c(NC(=O)CCC(=O)N2CCCCC2)c(=O)n(-c2ccccc2)n1C | -7 | 19 | 8 | 3 | . | 0 | . | . | VLA-4 allo CP=2
CCOC(=O)N1CCC(N2Cc3cccc(C(=O)NCc4ccc(C)cc4)c3C2=O)CC1 | 1 | 50* | 10 | -10 | . | 0 | . | . | VLA-4 allo CP=14
COc1ccccc1[C@@H]1C(c2cccc(C)c2)=NN(c2ccccc2)[C@H]1C(=O)N1CCOC1=O | 18 | -11 | 24* | -10 | -14 | 0 | -22 | -15
COC(=O)c1c(C)[nH]c(C(=O)COC(=O)c2c(C)noc2C)c1C | 3 | -5 | -3 | -5 | . | 3 | . | . | VLA-4 allo CP=-4
O=C(CCC1CCCN(C(=O)c2ccc3c(c2)OCCO3)C1)NCc1ccccc1F (stereo unspecified) | 11 | 6 | -4 | -5 | 2 | 0 | . | .
Cc1ccc(S(=O)(=O)Nc2ccc(-c3nc4ccc(C)cc4s3)cc2)cc1 | 23 | -9 | 23* | -26 | 33 | 12 | 13 | 13
CC(C)c1nc(SCC(=O)Nc2cccc3ccccc23)n[nH]1 | 10 | -10 | 9 | 11 | . | 0 | . | .
COc1ccc2nc(Nc3nc4cc5c(cc4s3)OCO5)sc2c1 | 7 | 2 | 69* | -10 | 5 | 13 | -20 | -14
COc1ccc(OC)c(/C=C/C(=O)OCC(=O)Nc2cccc(Oc3ccccc3)c2)c1 | 17 | 17 | 23* | 5 | 17 | 10 | -22 | -14
Cc1ccc(-c2nn3c(C)nnc3c3ccccc23)cc1S(=O)(=O)NCCO | 1 | -6 | 0 | -21 | -8 | 2 | . | . | VLA-4 allo CP=1
Cn1c(N)nc2nc(CCc3ccccc3)c(=O)[nH]c2c1=O | 6 | 4 | 22* | -8 | -16 | 1 | -22 | -14
Cc1cc(C)nc(-n2ncc3c2CC(C)CC3=O)n1 (stereo unspecified) | 9 | -8 | 6 | -13 | 12 | 0 | . | . | VLA-4 allo CP=11
O=C(CCCOc1ccccc1)N1CCN(C(=O)c2ccco2)CC1 | -2 | 8 | 3 | 6 | -9 | 0 | . | .
Cc1ccc(S(=O)(=O)Nc2ccc(N(C)C)cc2)cc1 | 8 | 8 | 0 | 6 | -4 | 9 | . | . | VLA-4 allo CP=5
COc1cc(CCCN2C(=O)C(=O)NC[C@@H]2CCCCN)cc(OC)c1OC | 0 | 3 | 10 | 4 | 1 | 2 | . | . | VLA-4 allo CP=16
O=c1cc(CN2CCN(S(=O)(=O)c3ccc4c(c3)OCCO4)CC2)c2ccc(O)cc2o1 | 24 | -7 | 22* | 4 | -4 | 0 | -22 | -14
O=C(/C=C1\NC2(CCCC2)Cc2ccccc21)C(=O)N/N=C/c1ccccc1O | 0 | -9 | 24* | -12 | -1 | 2 | 24 | 32*
CC(=O)Nc1ccc(NC(=O)CN(c2cc(Cl)ccc2Cl)S(C)(=O)=O)cc1 | 4 | 60* | 10 | -7 | -5 | 2 | . | . | VLA-4 allo CP=-12
O=c1c2[nH]c3cccc(Cl)c3c2ncn1CC1CCCO1 (stereo unspecified) | 4 | -21 | -1 | 5 | 6 | 0 | . | . | VLA-4 allo CP=9
COc1ccc(N=Cc2c(O)c3ccccc3oc2=O)cc1 | 12 | 11 | 9 | 9 | -12 | 0 | . | .
Nc1nc(Nc2ccccc2F)sc1C(=O)c1ccccc1 | 4 | 37 | -5 | -14 | . | 0 | . | .
Cc1ccc(CNC(=O)c2ccc(N3CCc4ccccc43)c([N+](=O)[O-])c2)cc1 | 0 | 2 | 2 | -4 | -5 | 3 | . | . | GRK2 CP1=0;FAM quench CP1=98
CCC1Sc2ccccc2N(CC(=O)NCCC(C)C)C1=O (stereo unspecified) | -4 | 21 | -6 | 6 | . | 34 | . | . | GRK2 CP1=-2;FAM quench CP1=104
CC1CCC(NC(=O)N(CCCl)N=O)CC1 (stereo unspecified) | 13 | 65* | 5 | -26 | . | 26 | . | . | VLA-4 allo CP=0;GRK2 CP1=-6;FAM quench CP1=103
CCOC(=O)C1(CCOC)CCN(C/C=C/c2ccccc2OC)CC1 | 17 | 6 | 0 | 1 | . | 0 | . | .
O=S(=O)(NC1CCCCC1)c1ccc(S(=O)(=O)N2CCN3CCCC3C2)cc1 (stereo unspecified) | 9 | 12 | 37* | ? | . | 3 | 3 | 5
